# CAL PDZ FP-1 = inhibitors of human CAL PDZ peptide binding. Q9HD26. purified CAL PDZ, TMR-peptide fluorescence polarization, 1 h. inhibition, % at 24.9 µM. 300,000 tested, 0.92% active. AID 602252;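 active = mean inhibition of at least 30% with at least half of replicates also reaching 30%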;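 also: 0% = DMSO neutral control and 100% = excess unlabeled competitor peptide PRC23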
# miR-122 sensor = miR-122 inhibition in Huh7 cells. Huh7 miR-122 Renilla luciferase sensor, 48 h; neutral wells = 0, positive control = 100. activation (reporter increase), % at 12.5 µM. 340,000 tested, 0.3% active. AID 602342;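 active = mean replicate activation score at least 90 and every replicate individually at or above 90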;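 also: higher luciferase means less miR-122 activity so hits act as miR-122 inhibitors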
# Keap1-Nrf2 PPI = disrupts human Keap1 binding to Nrf2 peptide | Keap1 Kelch-Nrf2 peptide fluorescence polarization, 1536-well | inhibition, % at 9.4 µM | 340,000 tested, 0.15% active | AID 504523; in the data active = inhibition above about 12%;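 also: human Keap1 Kelch domain with fluorescein labeled Nrf2 9mer peptide probe; 0% = neutral control wells and 100% = peptide positive control; higher means more block of Keap1 binding to Nrf2 peptide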
# Target sequence (Q14145 whole entry, looked up, the tested form may be a part): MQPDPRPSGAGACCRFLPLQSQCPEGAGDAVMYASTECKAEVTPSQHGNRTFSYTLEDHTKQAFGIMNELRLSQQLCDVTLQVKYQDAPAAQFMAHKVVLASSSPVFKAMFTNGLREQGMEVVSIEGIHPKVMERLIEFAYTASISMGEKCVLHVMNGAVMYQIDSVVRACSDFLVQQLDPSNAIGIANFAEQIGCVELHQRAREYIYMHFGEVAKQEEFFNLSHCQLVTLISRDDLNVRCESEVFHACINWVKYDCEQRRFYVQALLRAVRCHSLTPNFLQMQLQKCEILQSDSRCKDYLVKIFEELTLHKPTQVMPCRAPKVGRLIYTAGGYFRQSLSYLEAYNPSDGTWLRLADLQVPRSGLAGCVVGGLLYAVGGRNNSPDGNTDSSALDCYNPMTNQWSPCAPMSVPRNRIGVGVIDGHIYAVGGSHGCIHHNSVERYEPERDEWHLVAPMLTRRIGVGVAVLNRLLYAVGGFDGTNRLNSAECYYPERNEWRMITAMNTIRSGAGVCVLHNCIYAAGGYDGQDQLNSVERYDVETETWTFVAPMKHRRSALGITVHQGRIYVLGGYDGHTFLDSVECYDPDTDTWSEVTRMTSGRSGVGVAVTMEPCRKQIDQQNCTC
# CAL PDZ FP-2 = inhibitors of human CAL PDZ peptide binding | 330,000 tested, 0.02% active | Q9HD26 | purified CAL PDZ, TMR-peptide fluorescence polarization, 1 h | inhibition, % at 20 µM;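 active = highest replicate inhibition of at least 40%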;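 also: plate controls were DMSO neutral control wells for no effect and unlabeled competitor peptide control wells for full effect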
#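 Material: tagged CAL PDZ domain; buffer or medium: 25 mM sodium phosphate pH 7.4, 150 mM NaCl, TCEP, IgG, Thesit; compound dosing: single point, 20 µM; schedule: 1 h incubation at room temperature before polarization reading; measured by: FP readout, S and P plane fluorescence; read-out basis: percent inhibition from loss of millipolarization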
# LANA DNA inh = KSHV C-LANA DNA binding inhibition. MBP-C-LANA/FAM-LBS DNA binding, fluorescence polarization. inhibition, % at 9 µM. 340,000 tested, 0.078% active. AID 504423;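 active = highest replicate inhibition at or above 60% at 9 µM, even if other replicates fall short; inactive = all replicates below 60% inhibition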;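 also: 0% = neutral control wells and 100% = 4 µM acridine orange control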
# * hit, by the source's call; . = no result given; + = active, no number; [ ] = remark or other dose. Rows were chosen to be rich in hits. Some 1.1% of all compounds tested hit in one or more screens of this group.
SMILES,CAL PDZ FP-1,miR-122 sensor,Keap1-Nrf2 PPI,CAL PDZ FP-2,LANA DNA inh
Cc1ccc(S(=O)(=O)N(C)C[C@@H]2OCCCC[C@H](C)Oc3ccc(NC(=O)NC(C)C)cc3C(=O)N([C@H](C)CO)C[C@H]2C)cc1,.,5[16.7 µM],.,.,.
CC(C)CC1C(C#N)=C(N)Oc2n[nH]c(-c3ccccc3)c21 (configuration not stated),-4,0,5,-1,-2
CCCC(=O)Nc1ccc(NC(=O)Cc2ccccc2)cn1,0,-5,1,-2,0
CC(=O)c1ccc(OCc2cc(C(=O)N3CC4C[C@@H]5CC3C[C@H](C4)C5)no2)cc1,70*,-7,-3,-1,-1
COc1cc(C(=O)NCCC(=O)NC2CCCCC2)cc(OC)c1OC,1,-2,-1,-3,1
O=C(COc1ccc(-c2ccccc2)cc1)N1CCN(S(=O)(=O)Cc2ccccc2)CC1,-1,99*,0,-2,2
Cc1ccnc(NC(=O)c2cccs2)c1,-3,-5,-2,0,0
COC(=O)c1ccc(NC(=O)CNc2ccccc2)cc1,43*,.,-3,-1,0
COc1cccc(CC(=O)Nc2ccc(N3CCOCC3)c(S(=O)(=O)Nc3ccccc3OC)c2)c1,-7,129*,2,-2,0
S=C(Nc1ccc(-c2nc3ccccc3[nH]2)cc1)Nc1cccnc1,43*,-3,6,-2,2
Cc1noc(C)c1NC(=O)Nc1ccc2c(c1)C(=O)N([C@@H](C)CO)C[C@@H](C)[C@H](CN(C)C(=O)Nc1ccc3c(c1)OCO3)OCCCC[C@@H](C)O2,.,6[16.7 µM],.,.,.
C=CC[C@H]1Cc2c(cccc2[N+](=O)[O-])[C@H](CC=C)N1,39*,-2,-11,-1,-2
COCC#Cc1ccc2c(c1)O[C@H](CN(C)S(=O)(=O)c1ccc(OC)cc1)[C@H](C)CN([C@H](C)CO)S2(=O)=O,.,120*[16.7 µM],.,.,.
Cc1cc(C)c(S(=O)(=O)Nc2ccc3c4c(cccc24)CC3)c(C)c1,0,111*,-5,-5,0
Cc1ccc(C(=O)NNC(=O)c2csc(N3CCOCC3)n2)o1,9,-2,4,0,0
Cc1ccc(/C=N/NC(=O)C[n+]2ccccc2)s1,2,.,-1,-1,4
COc1cc(NC(=O)Nc2ccccc2OC)c(OC)cc1NC(=O)CN1CCCCC1,-4,4,-2,0,0
COc1ccc(S(=O)(=O)N2CCCCCC2)cc1NC(C)C(=O)Nc1ccc(NC(C)=O)cc1 (configuration not stated),48*,14,4,0,2
COc1ccc(S(=O)(=O)NCCc2c(C)nn(C)c2Oc2ccccc2)cc1,-7,238*,2,-1,0
C[C@@H]1CN([C@H](C)CO)C(=O)c2cc(N(C)C)ccc2O[C@H]1CN(C)Cc1ccc(C(=O)Nc2ccccc2N)cc1,.,112*[16.7 µM],.,.,.
C[C@@H]1CN([C@@H](C)CO)C(=O)c2cc(NC(=O)Cc3cn(C)c4ccccc34)ccc2O[C@H]1CN(C)S(C)(=O)=O,.,5[16.7 µM],.,.,.
CC(NC(=S)NC(=O)c1ccccc1Br)c1ccccc1 (configuration not stated),77*,7,-1,.,1
O=C1NC(=O)/C(=C\c2ccc(O)cc2O)S1,52*,.,-1,0,35
O=C(O)CNC(=O)C1(N2C(=O)c3ccccc3C2=O)CCCC1,-3,100*,0,0,3
CCc1noc(C)c1C(=O)Nc1ncc(C)s1,35*,5,-6,-3,-1
Cc1ccc(-c2cnc3c(c2)C(=O)N([C@H](C)CO)C[C@H](C)[C@H](CN(C)Cc2ccccc2C(=O)O)O3)cc1,.,1[16.7 µM],.,.,.
COc1ccc(C)cc1N(CC(=O)NC1CCCC1)C(=O)Cn1nnc(-c2ccc(C)o2)n1,103*,-1,1,0,-1
C[C@@H]1CN([C@@H](C)CO)S(=O)(=O)c2ccc(C#CC3CC3)cc2O[C@H]1CN(C)Cc1ccccc1,.,16[16.7 µM],.,.,.
CN(C)S(=O)(=O)c1ccc(NC(=O)CN2CCCCCC2)cc1,133*,4,-4,0,-1

# Assay outcomes deposited in PubChem BioAssay by Broad Institute.
